Experimental findings from ChEMBL document CHEMBL4673403, “Development of a Hematopoietic Prostaglandin D Synthase-Degradation Inducer” (ACS Med Chem Lett, 2021) are described below.

Active and inactive are the calls of the source. No cut-off for these calls is given here.

Data set [1] concerns the target T1, Hematopoietic prostaglandin D synthase (Homo sapiens, UniProt O60760). Briefly: Binding affinity to recombinant human HPGDS expressed in Escherichia coli BL21 (DE3) measured after 1 hr by fluorescence polarization assay. A digest of the protocol:
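Competitive binding to H-PGDS read by fluorescence polarization with a fluorescence probe.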
(In general: In fluorescence polarisation assays a small probe gives low polarisation when free and higher when bound to something large.)

The target in data set [2] is T1, Hematopoietic prostaglandin D synthase. Put plainly: Inhibition of HPGDS in human KU812 cells assessed as reduction in PGD2 level at 10 to 100 nM incubated for 24 hrs followed by A23187 treatment and measured after 30 mins by ELISA. The format is cell-based. The settings on record: KU812 cell line, dose 10-100 nM, time 1470.0 min. Summed up:
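After 24 h compound exposure, KU812 cells stimulated with 5 μM A23187 for 30 min with compound still present; PGD2 measured in medium. Means ± SD, n = 3; two-tailed t test.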

Data set [3] has the same target. Put plainly: Inhibition of HPGDS in human KU812 cells assessed as reduction in PGD2 level at 10 to 100 nM incubated for 24 hrs followed by A23187 treatment and measured after 30 mins and subsequent compound washout then further incubated for 6 hrs in compound-free medium by ELISA. The format is cell-based. The settings on record: KU812 cell line, dose 10-100 nM, time 1470.0 min. Summed up:
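KU812 cells exposed to compounds 24 h, washed four times, kept 6 h compound-free, then stimulated with 5 μM A23187 for 30 min; medium PGD2 measured. Means ± SD, n = 3; two-tailed t test.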

For data set [4], the target named is T2, Protein cereblon/Hematopoietic prostaglandin D synthase (Homo sapiens) (UniProt O60760+Q96SW2). Put plainly: Protac activity at CRBN/HPGDS in human KU812 cells assessed as induction of HPGDS degradation at 10 to 100 nM incubated for 24 hrs followed by compound washout and further incubated for 6 hrs in compound-free medium by Western blot analysis. The format is cell-based. The settings on record: KU812 cell line, dose 10-100 nM. A digest of the protocol: (§1)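 KU812 cells incubated with compounds 24 h, washed four times, then held 6 h in compound-free medium. Western blot H-PGDS/β-actin normalized to vehicle as 100; means ± SD, n = 3; two-tailed t test.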
(A western blot detects proteins with antibodies after separation by electrophoresis.)

Data set [5] is described as follows: Solubility of the compound. The format is physicochemical.
Data set [6] addresses T1, Hematopoietic prostaglandin D synthase. Put plainly: Inhibition of recombinant human HPGDS expressed in Escherichia coli BL21 (DE3) measured after 3 mins by spectrophotometric analysis.
The target is the same in data set [7]. Briefly: Induction of HPGDS degradation in human KU812 cells at 1 uM measured after 6 hrs in presence of TFC-007 by Western blot analysis. It is filed as cell-based. The settings on record: KU812 cell line. Summed up:
(§2)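 KU812 cells incubated 6 h with 1 μM degrader or with the ligand mixture (TFC-007 plus pomalidomide, 1 μM each). Western blot H-PGDS/β-actin normalized to vehicle as 100; means ± SD, n = 3; two-tailed t test.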

Data set [8] shares this target. Briefly: Inhibition of recombinant human HPGDS.
Data set [9] addresses T2, Protein cereblon/Hematopoietic prostaglandin D synthase (Homo sapiens). Briefly: Protac activity at CRBN/HPGDS in human KU812 cells assessed as induction of HPGDS degradation at 100 nM measured after 6 hrs in presence of proteasome inhibitor MG132 by Western blot analysis. The format is cell-based. The settings on record: KU812 cell line. Summed up:
(§3)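 KU812 cells given 100 nM degrader with or without 10 μM MG132 or 10 μM MLN7243 for 6 h. Western blot H-PGDS/β-actin normalized to vehicle as 100; means ± SD, n = 3.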

For data set [10] the target is unchanged. Put plainly: Competitive binding affinity to HPGDS in human KU812 cells assessed as induction of CRBN-mediated degradation of HPGDS at 100 nM after 6 hrs in presence of excess pomalidomide by Western blot analysis. It is filed as cell-based. The settings on record: KU812 cell line. Summed up:
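KU812 cells given 100 nM degrader and/or 10 μM pomalidomide for 6 h. Western blot H-PGDS/β-actin normalized to vehicle as 100; means ± SD, n = 3.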

Data set [11] shares this target. Put plainly: Protac activity at CRBN/HPGDS in human KU812 cells assessed as reduction in HPGDS protein level at 100 to 1000 nM measured after 3 hrs by Western blot analysis. It is filed as cell-based. The settings on record: KU812 cell line, dose 100-1000 nM. A digest of the protocol:
(§4)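 KU812 cells exposed to graded concentrations for 3, 6 or 24 h. Western blot; H-PGDS/β-actin ratio normalized to vehicle control as 100; means ± SD, n = 3.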

For data set [12] the target is unchanged. Put plainly: Protac activity at CRBN/HPGDS in human KU812 cells assessed as reduction in HPGDS protein level at >=10 nM measured after 6 to 24 hrs by Western blot analysis. The settings on record: KU812 cell line, dose nM >=10, time 6-24 hrs. The format is cell-based. A digest of the protocol:
as §4

Data set [13] shares this target. Put plainly: Protac activity at CRBN/HPGDS in human KU812 cells assessed as reduction in HPGDS protein level at >=10 nM measured after 3 hrs by Western blot analysis. The format is cell-based. The settings on record: KU812 cell line, dose nM >=10, time 3.0 hrs. Summed up:
as §4

Data set [14] shares this target. Put plainly: Protac activity at CRBN/HPGDS in human MEG01s cells assessed as reduction in HPGDS protein level up to 1000 nM measured after 6 hrs by Western blot analysis. The settings on record: dose nM <=1000, time 6.0 hrs. The format is cell-based.
Data set [15] has as its system KU812. Put plainly: Effect on HPGDS mRNA expression in human KU812 cells up to 1000 nM measured after 6 hrs by SYBR green based qRT-PCR analysis. The format is functional, cell-based. The settings on record: dose nM <=1000, time 6.0 hrs. A digest of the protocol:
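KU812 cells treated with the indicated concentrations for 6 h. H-PGDS mRNA expressed relative to vehicle, set to 1; means ± SD, n = 3; two-tailed Student's t test versus vehicle.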
In general terms: Quantitative PCR measures a nucleic acid by following its amplification.

The target of data set [16] is Protein cereblon/G2/mitotic-specific cyclin-B1 (Homo sapiens) (UniProt P14635+Q96SW2). Put plainly: Protac activity at CRBN/Cyclin B1 in human KU812 cells assessed as decrease in cyclin B1 protein level by measuring protein turnover at 100 nM measured within 6 hrs in presence of protein synthesis inhibitor cycloheximide by Western blot analysis. The settings on record: KU812 cell line. It is filed as cell-based. A digest of the protocol: (§5)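 KU812 cells given 10 μg/mL cycloheximide with or without 100 nM degrader for the indicated periods. H-PGDS/β-actin and cyclin B1/β-actin ratios by Western blot, normalized to time 0 control as 100; means ± SD, n = 3.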

Data set [17] relates to Protein cereblon/Prostaglandin E synthase (Homo sapiens). Put plainly: Protac activity at CRBN/MPGES-1 in human KU812 cells assessed as reduction in MPGES-1 protein level up to 1000 nM measured after 24 hrs by Western blot analysis. The settings on record: KU812 cell line, dose nM <=1000, time 24.0 hrs.
Data set [18] has as its target T2, Protein cereblon/Hematopoietic prostaglandin D synthase (Homo sapiens). Briefly: Protac activity at CRBN/HPGDS in human KU812 cells assessed as induction of HPGDS degradation at 1 uM measured after 6 hrs by Western blot analysis. The format is cell-based. The settings on record: KU812 cell line. A digest of the protocol: as §2
Data set [19] has the same target. Briefly: Protac activity at CRBN/HPGDS in human KU812 cells assessed as decrease in HPGDS protein level by measuring protein turnover at 100 nM measured within 6 hrs in presence of protein synthesis inhibitor cycloheximide by Western blot analysis. It is filed as cell-based. The settings on record: KU812 cell line. Summed up:
as §5

Data set [20] has the same target. Put plainly: Protac activity at CRBN/HPGDS in human KU812 cells assessed as induction of HPGDS degradation at 100 nM measured after 6 hrs in presence of ubiquitin-activating enzyme inhibitor MLN7243 by Western blot analysis. The format is cell-based. The settings on record: KU812 cell line. A digest of the protocol: as §3
Data set [21] can be described thus: Protac activity at CRBN/AKR1B1 in human KU812 cells assessed as reduction in AKR1B1 protein level up to 1000 nM measured after 24 hrs by Western blot analysis. The settings on record: KU812 cell line, dose nM <=1000, time 24.0 hrs.
The target of data set [22] is T1, Hematopoietic prostaglandin D synthase. Briefly: Inhibition of recombinant human HPGDS using [14C]-PGH2 as substrate preincubated for 1 min in presence of MgCl2 followed by substrate addition and measured after 45 mins by radioactive imaging analysis.
Data set [23] has the same target. Put plainly: Induction of HPGDS degradation in human KU812 cells at 1 uM measured after 6 hrs in presence of pomalidomide by Western blot analysis. It is filed as cell-based. The settings on record: KU812 cell line. A digest of the protocol:
as §2

The target of data set [24] is T2, Protein cereblon/Hematopoietic prostaglandin D synthase (Homo sapiens). Put plainly: Induction of CRBN-mediated HPGDS degradation in human KU812 cells at 10 to 100 nM incubated for 24 hrs followed by compound washout and further incubated for 6 hrs in compound-free medium by Western blot analysis. The format is cell-based. The settings on record: KU812 cell line, dose 10-100 nM. A digest of the protocol:
as §1

Data set [25] has as its target Baculoviral IAP repeat-containing protein 2/Hematopoietic prostaglandin D synthase (Homo sapiens) (UniProt Q13490+O60760). Put plainly: SNIPER activity at IAP1/HPGDS in human KU812 cells assessed as reduction in HPGDS protein level up to 1000 nM measured after 6 hrs by Western blot analysis. The settings on record: KU812 cell line, dose nM <=1000, time 6.0 hrs. It is filed as cell-based.

As a reminder, the IC50 is the midpoint of a concentration-inhibition curve. Regarding `CN1C(=O)CCC(N2C(=O)c3cccc(NCCOCCOCCOCCOCCOCCC(=O)N4CCN(C(=O)C5CCN(c6ccc(NC(=O)c7cnc(Oc8ccccc8)nc7)cc6)CC5)CC4)c3C2=O)C1=O` (stereo not given), the IC50 in data set [1] and in data set [6] was 320 nM in each case. In [2], the inhibition result was “Active”. Besides, the inhibition result in data set [3] was “inactive”. In addition, the outcome in data set [4] was inactive. Besides, the solubility entry in data set [5] is “Soluble”.
Regarding `Nc1cccc2c1C(=O)N(C1CCC(=O)NC1=O)C2=O` (stereo not given), the result in [7] was inactive.
On to `CON(C)C(=O)c1[nH]c(C)c(-c2nc3cc(C(=O)c4ccccc4)ccc3[nH]2)c1C`, for which, in data set [8], the IC50 was found to be 23 nM.
Regarding `O=C1CCC(N2C(=O)c3cccc(NCCOCCOCCOCCOCCOCCC(=O)N4CCN(C(=O)C5CCN(c6ccc(NC(=O)c7cnc(Oc8ccccc8)nc7)cc6)CC5)CC4)c3C2=O)C(=O)N1` (stereo not given), the IC50 in data set [1] is 320 nM; in [6] it was 266 nM. The result in data set [9], in data set [10], in data set [15], in data set [16], in data set [17] and in data set [20] was inactive. Moreover, the outcome in [21] was inactive. The inhibition result in [2] and in data set [3] was “Active” in each case. Moreover, the result in [11], in data set [12], in data set [13], in data set [14], in data set [18] and in [4] was Active. In addition, the outcome in data set [19] was Active. Besides, the solubility result in [5] is “Soluble”.
For `O=C(Nc1ccc(N2CCC(C(=O)N3CCOCC3)CC2)cc1)c1cnc(Oc2ccccc2)nc1`, the IC50 turned out to be 71 nM in [22], 320 nM in data set [1] and 71 nM in data set [6]. In addition, in data set [2], the inhibition result is “Active”. Also, the inhibition result in data set [3] is “inactive”. Moreover, the outcome in data set [23] and in [24] was inactive.
Turning to `CN[C@@H](C)C(=O)N[C@H](C(=O)N1CCC[C@H]1c1nc(C(=O)c2cccc(OCCOCCOCC(=O)N3CCN(C(=O)C4CCN(c5ccc(NC(=O)c6cnc(Oc7ccccc7)nc6)cc5)CC4)CC3)c2)cs1)C1CCCCC1`, in data set [25], the result was inactive.
